Bioassay records deposited in PubChem by The Scripps Research Institute Molecular Screening Center.
SIAE primary = human SIAE inhibitors, primary screen, biochemical, fluorescence polarization, FP-Rh probe, 1536-well HTS; SIAE FP-Rh probe binding; Sialate O-acetylesterase (Homo sapiens), Q9HAT2; inhibition, % at 9.66 µM; hit rate 0.69% among 370,000;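 active = inhibition above a cutoff: mean of compounds within the control limits plus 3 SD of those, cut at about 17% in these data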;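 note: 0% = plate median of compound wells and 100% = probe without SIAE protein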
Target sequence (Q9HAT2 whole entry, looked up): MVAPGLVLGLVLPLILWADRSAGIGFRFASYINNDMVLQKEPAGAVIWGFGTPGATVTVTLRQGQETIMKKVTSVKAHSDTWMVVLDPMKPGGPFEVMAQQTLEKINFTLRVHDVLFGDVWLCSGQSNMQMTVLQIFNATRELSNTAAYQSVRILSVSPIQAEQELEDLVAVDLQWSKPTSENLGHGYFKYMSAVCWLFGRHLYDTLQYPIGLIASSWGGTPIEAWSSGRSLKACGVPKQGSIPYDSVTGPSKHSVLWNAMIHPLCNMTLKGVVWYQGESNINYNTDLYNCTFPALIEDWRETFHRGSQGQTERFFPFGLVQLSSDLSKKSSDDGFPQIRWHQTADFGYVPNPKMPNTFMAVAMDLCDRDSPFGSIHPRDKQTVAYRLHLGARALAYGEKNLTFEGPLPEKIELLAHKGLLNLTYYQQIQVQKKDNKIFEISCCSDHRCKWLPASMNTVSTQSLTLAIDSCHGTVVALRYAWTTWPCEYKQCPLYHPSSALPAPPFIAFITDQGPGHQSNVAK
rCAG RNA binder = binders of r(CAG) RNA repeats, primary screen, biochemical, fluorescence | r(CAG) RNA repeat, TO-PRO-1 dye displacement fluorescence | inhibition, % at 3 µM | hit rate 1.3% among 370,000;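 active = inhibition above the plate cutoff, the mean of all test compounds on that plate plus 3 SD, cut at about 35% in these data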;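 note: 0% = DMSO alone and 100% = 100 µM mitoxantrone as full dye displacement; higher means more dye released from RNA so lower well fluorescence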
TCR CD3 inh = inhibitors of human TCR-CD3 interaction, primary screen, biochemical, fluorescence, TAMRA-labeled TCR probe; T-cell receptor (TCR); inhibition, % at 9.4 µM; hit rate 0.37% among 360,000; in the data active = inhibition above about 19%;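 note: recombinant mutant TCR 2C K166C tagged with TAMRA read by polarization; 0% = receptor in buffer alone and 100% = receptor with positive control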
PRMT1 FP inh = PRMT1 methyltransferase inhibitors, primary screen, biochemical, fluorescence polarization; hit rate 1.3% among 370,000; inhibition, % at 2.79 µM; AID 652257, 2013; recombinant PRMT1, activity-based probe fluorescence polarization; Protein arginine N-methyltransferase 1 (Homo sapiens), Q99873;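 active = inhibition above about 21% made by adding two undisclosed values, limit read from the data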
mABHD4 FP = ABHD4 inhibitors, primary screen, biochemical, fluorescence polarization, mouse. (Lyso)-N-acylphosphatidylethanolamine lipase (Mus musculus), Q8VD66. purified mABHD4, FP-Rh probe fluorescence polarization. inhibition, % at 8.92 µM. hit rate 0.54% among 370,000. AID 720543, 2013;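 active = inhibition exceeding the mean over every tested compound plus 3 SD, cut at about 30% in these data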;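 note: 0% = plate median of compound wells and 100% = S159A mutant with DMSO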
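Assay system: Wild-type mouse ABHD4 protein | Medium: HEPES pH 7.0 buffer, 150 mM NaCl, 0.01% Pluronic F-127 | Incubation: Enzyme–compound pre-incubation 45 min, then probe 60 min, both 25 °C | Technique: Fluorescence polarization with parallel and perpendicular emission, 525/598 nm | Evaluation: % inhibition of FP-Rh probe binding versus controls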
Active calls of the source: *; x = not tested or not shown. In the library only some 3.3% were active in any assay of this set; here they are far more common.

SMILES	SIAE primary	rCAG RNA binder	TCR CD3 inh	PRMT1 FP inh	mABHD4 FP
CC1CCCN(C(=O)c2ccc3ncsc3c2)C1 (stereo unspecified)	10	2	1	24*	3
CC(C)CSc1ncccc1-c1nc2ccccc2[nH]1	-3	1	x	6	2
CCN(CC)c1ccc(C=Nc2ccc(N(C)C)cc2)c(O)c1	3	12	2	25*	26
O=C(OC12CCCN(C1)/C(=C/c1ccc(Cl)cc1)C2)c1ccccc1 (stereo unspecified)	7	5	x	-1	0
CC(=O)NN1C(=O)/C(=C/c2ccc(Br)o2)SC1=S	5	13	2	25*	16
O=C1N(Cc2ccccc2)c2ccccc2C12CCCc1sc(CCc3ccccc3)nc12 (stereo unspecified)	2	3	x	-3	4
COC(=O)C[C@@H]1CC[C@H]2[C@H](COc3ccc(NC(=O)c4cccc(C(F)(F)F)c4)cc3C(=O)N2C)O1	0	4	x	0	-2
O=C(NCc1ccccc1)c1nc(S(=O)(=O)Cc2ccccc2)ncc1Cl	-9	-3	-3	23*	-2
C[C@H]1CCC/C=C/[C@@H]2C[C@H](O)C[C@H]2[C@H](O)[C@H](S(=O)c2ccc(O)cc2)CC(=O)O1 (stereo partly specified)	7	7	-8	73*	-14
Cc1ccc(C(C[N+](=O)[O-])Sc2ccc(N)cc2)cc1 (stereo unspecified)	3	4	-9	67*	2
Cc1nc2c(C(=O)NCc3ccccc3)c[nH]n2c(=O)c1Cl	3	41*	-4	1	-3
Cc1ccc(S(=O)(=O)N(C)[C@H]2C[C@H]3c4cc(-c5ccccc5C)ccc4CCN3C[C@H]2[C@H](C)O)cc1	2	4	x	0	1
Cc1ccc(C)c(C(=O)COc2ccc(C)nc2[N+](=O)[O-])c1	5	4	5	21*	11
O=C(OCc1cn(Cc2ccccc2)nn1)N1CCCC1	-1	1	x	-4	2
COc1ccc(NC(=O)CSc2nnc(-c3ccccc3C)n2N)cc1	-5	1	6	21*	7
Cc1ccc(S(=O)(=O)N2C=C(c3ccccc3)c3ccccc3-c3ccccc32)cc1	2	x	x	2	2
COc1ccccc1-n1c(SCC(=O)NC2CCS(=O)(=O)C2)nc2cc([N+](=O)[O-])ccc21 (stereo unspecified)	-5	-1	6	-1	3
N#Cc1ccc(C(C(=O)NC2CCCCC2)n2c(=O)c(-c3ccco3)nc3ccccc32)cc1 (stereo unspecified)	-16	27	3	22*	-3
COC(=O)[C@]1(CNC(=O)Nc2ccc(C)c(Cl)c2)CC(=O)N(C)[C@@H]1c1ccccc1	3	2	x	-5	-4
Cc1cccc(N2C(=O)CC(Sc3nccc(C)n3)C2=O)c1 (stereo unspecified)	0	-3	8	6	-3
O=C(O)CN1C(=O)/C(=C2\C(=O)N(Cc3ccccc3Cl)c3ccccc32)SC1=S	4	13	1	10	14
CCOc1cc(/C=C2\SC(=S)N(N3CCOCC3)C2=O)ccc1O	x	-1	1	0	-2
CC(=O)OCC1=C(C(=O)O)N2C(=O)C(NC(=O)CC(C)c3ccccc3)C2SC1 (stereo unspecified)	5	11	-5	22*	8
NC(=O)c1sc2nc(-c3ccccc3)c3c(c2c1N)CCCC3	3	7	0	25*	6
O=c1[nH]c(Sc2ccc([N+](=O)[O-])cc2[N+](=O)[O-])nc2ccccc12	1	6	1	23*	7
SMILES	SIAE primary	rCAG RNA binder	TCR CD3 inh	PRMT1 FP inh	mABHD4 FP
COc1cc(-c2nc(-c3ccccc3)c(-c3cccs3)[nH]2)cc(OC)c1OC	12	7	6	-1	1
Cc1noc(NS(=O)(=O)c2ccc(NC(=O)CSc3nnc(-c4ccccc4)n3C3CCCCC3)cc2)c1C	-1	63*	3	0	4
CC(=O)Nc1cccc(C(=O)/C=C/c2ccc[nH]2)c1	6	17	-9	22*	-3
COc1ccc(OC)c(CN2C(=O)CCCCC2(C)c2nnnn2C2CCCC2)c1 (stereo unspecified)	-4	2	x	0	2
CN1OC[C@@H]2CN3C(=NCCc4ccccc4)Sc4ccccc4[C@@H]3C[C@@H]21	3	0	3	19	0
C/C(=N\NC(=O)c1cc2ccccc2cc1O)c1ccccn1	7	47*	-11	3	21
Cc1ccc(NC(=O)CN(C)Cc2c(O)ccc3ccccc23)cc1	-6	1	2	21*	5
CC(=O)Nc1cccc(C(=O)/C=C/c2ccco2)c1	6	13	0	21*	1
Cc1ccccc1-n1sc2cc(F)ccc2c1=O	5	-3	2	88*	15
CCN(CC)S(=O)(=O)c1cc(NS(=O)(=O)c2cccs2)ccc1C	7	6	-10	2	3
COCCCNc1oc(COc2ccc(Cl)cc2Cl)nc1C#N	17*	-1	0	-4	-7
O=C1Nc2ccccc2S/C1=C/NCc1ccccc1Cl	13	0	0	20	1
CCOc1ccc2nc(N3C(=O)C(O)=C(C(=O)c4ccco4)C3c3ccco3)sc2c1 (stereo unspecified)	-2	22	-5	18	22
COC(=O)Cc1cc(=O)n(-c2nc3ccccc3[nH]2)[nH]1	17	42*	22*	3	17
COC(=O)C1=C[C@@H]([C@@H](C)[C@H](OC)c2ccccc2Br)[C@@H]2OCCC[C@H]12	5	0	x	2	-2
O=C(CSc1nnc(-c2cccnc2)n1-c1ccccc1)Nc1cccc2ccccc12	-2	3	x	0	1
COC(=O)C1=C(C)N(CCCC(=O)O)C(=O)NC1c1cc2c(cc1[N+](=O)[O-])OCO2 (stereo unspecified)	8	11	-1	27*	17
CCC(C(=O)Nc1cc(C(=O)O)ccc1C)c1ccccc1 (stereo unspecified)	12	-8	2	0	-4
COC(=O)CCC/C=C1/SCC(NC(=O)c2ccccc2)C1=O (stereo unspecified)	-9	29	1	26*	2
COC(=O)C1CCN(C(=O)CN2CCC(C(=O)c3ccc(C)cc3)CC2)CC1	2	2	x	4	9
O=C(/C=C/c1ccccc1Cl)c1ccccc(=O)c1O	9	20	8	10	25
CNC(=O)c1c(C)[nH]c(=S)c(C#N)c1-c1ccco1	11	16	-2	34*	8
